Results taken from ChEMBL document CHEMBL3797202, “Novel Oxindole Sulfonamides and Sulfamides: EPZ031686, the First Orally Bioavailable Small Molecule SMYD3 Inhibitor” (ACS Med Chem Lett, 2016).
pIC50: −log10 of the molar value.

Tests used:
[1] = biological target: T1, Histone-lysine N-methyltransferase EHMT1 (Homo sapiens) (UniProt Q9H9B1); test: Inhibition of EHMT1 (unknown origin) at 10 uM relative to control
T1 sequence (whole entry): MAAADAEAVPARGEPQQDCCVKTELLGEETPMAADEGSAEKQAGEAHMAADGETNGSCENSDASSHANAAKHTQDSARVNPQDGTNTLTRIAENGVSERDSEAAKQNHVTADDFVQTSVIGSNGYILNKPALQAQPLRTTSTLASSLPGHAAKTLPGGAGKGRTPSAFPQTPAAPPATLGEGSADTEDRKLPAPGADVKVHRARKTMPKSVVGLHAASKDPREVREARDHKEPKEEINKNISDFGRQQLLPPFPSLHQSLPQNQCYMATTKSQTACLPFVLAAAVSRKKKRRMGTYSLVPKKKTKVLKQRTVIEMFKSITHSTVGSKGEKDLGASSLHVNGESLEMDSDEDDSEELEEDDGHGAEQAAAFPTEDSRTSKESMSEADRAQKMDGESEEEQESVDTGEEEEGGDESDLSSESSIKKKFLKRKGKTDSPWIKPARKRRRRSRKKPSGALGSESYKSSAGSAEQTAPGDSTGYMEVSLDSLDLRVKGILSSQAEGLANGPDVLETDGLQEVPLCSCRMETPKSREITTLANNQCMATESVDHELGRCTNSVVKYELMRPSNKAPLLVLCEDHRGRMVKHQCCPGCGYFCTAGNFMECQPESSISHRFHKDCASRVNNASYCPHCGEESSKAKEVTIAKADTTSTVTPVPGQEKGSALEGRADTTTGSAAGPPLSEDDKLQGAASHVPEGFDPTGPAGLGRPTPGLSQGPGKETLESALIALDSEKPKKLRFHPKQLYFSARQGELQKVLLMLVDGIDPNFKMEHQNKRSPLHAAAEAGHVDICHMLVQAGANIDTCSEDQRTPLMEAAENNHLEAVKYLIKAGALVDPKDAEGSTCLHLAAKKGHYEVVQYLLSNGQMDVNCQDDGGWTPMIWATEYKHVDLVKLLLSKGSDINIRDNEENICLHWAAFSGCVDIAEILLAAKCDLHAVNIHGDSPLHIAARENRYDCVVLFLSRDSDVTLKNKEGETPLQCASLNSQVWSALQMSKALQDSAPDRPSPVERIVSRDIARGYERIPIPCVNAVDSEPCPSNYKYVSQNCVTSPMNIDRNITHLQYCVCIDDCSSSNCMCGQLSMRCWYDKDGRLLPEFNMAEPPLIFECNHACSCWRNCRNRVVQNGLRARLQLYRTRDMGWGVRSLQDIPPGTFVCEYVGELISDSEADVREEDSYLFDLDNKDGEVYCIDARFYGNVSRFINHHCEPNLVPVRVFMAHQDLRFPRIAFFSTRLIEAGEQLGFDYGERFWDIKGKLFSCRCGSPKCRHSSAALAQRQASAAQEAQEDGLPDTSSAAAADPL

[2] = biological target: Histone-lysine N-methyltransferase, H3 lysine-36 specific (Homo sapiens) (UniProt Q96L73); test: Inhibition of NSD1 (unknown origin) at 10 uM relative to control
Histone-lysine N-methyltransferase, H3 lysine-36 specific (Homo sapiens), sequence (Q96L73 whole entry): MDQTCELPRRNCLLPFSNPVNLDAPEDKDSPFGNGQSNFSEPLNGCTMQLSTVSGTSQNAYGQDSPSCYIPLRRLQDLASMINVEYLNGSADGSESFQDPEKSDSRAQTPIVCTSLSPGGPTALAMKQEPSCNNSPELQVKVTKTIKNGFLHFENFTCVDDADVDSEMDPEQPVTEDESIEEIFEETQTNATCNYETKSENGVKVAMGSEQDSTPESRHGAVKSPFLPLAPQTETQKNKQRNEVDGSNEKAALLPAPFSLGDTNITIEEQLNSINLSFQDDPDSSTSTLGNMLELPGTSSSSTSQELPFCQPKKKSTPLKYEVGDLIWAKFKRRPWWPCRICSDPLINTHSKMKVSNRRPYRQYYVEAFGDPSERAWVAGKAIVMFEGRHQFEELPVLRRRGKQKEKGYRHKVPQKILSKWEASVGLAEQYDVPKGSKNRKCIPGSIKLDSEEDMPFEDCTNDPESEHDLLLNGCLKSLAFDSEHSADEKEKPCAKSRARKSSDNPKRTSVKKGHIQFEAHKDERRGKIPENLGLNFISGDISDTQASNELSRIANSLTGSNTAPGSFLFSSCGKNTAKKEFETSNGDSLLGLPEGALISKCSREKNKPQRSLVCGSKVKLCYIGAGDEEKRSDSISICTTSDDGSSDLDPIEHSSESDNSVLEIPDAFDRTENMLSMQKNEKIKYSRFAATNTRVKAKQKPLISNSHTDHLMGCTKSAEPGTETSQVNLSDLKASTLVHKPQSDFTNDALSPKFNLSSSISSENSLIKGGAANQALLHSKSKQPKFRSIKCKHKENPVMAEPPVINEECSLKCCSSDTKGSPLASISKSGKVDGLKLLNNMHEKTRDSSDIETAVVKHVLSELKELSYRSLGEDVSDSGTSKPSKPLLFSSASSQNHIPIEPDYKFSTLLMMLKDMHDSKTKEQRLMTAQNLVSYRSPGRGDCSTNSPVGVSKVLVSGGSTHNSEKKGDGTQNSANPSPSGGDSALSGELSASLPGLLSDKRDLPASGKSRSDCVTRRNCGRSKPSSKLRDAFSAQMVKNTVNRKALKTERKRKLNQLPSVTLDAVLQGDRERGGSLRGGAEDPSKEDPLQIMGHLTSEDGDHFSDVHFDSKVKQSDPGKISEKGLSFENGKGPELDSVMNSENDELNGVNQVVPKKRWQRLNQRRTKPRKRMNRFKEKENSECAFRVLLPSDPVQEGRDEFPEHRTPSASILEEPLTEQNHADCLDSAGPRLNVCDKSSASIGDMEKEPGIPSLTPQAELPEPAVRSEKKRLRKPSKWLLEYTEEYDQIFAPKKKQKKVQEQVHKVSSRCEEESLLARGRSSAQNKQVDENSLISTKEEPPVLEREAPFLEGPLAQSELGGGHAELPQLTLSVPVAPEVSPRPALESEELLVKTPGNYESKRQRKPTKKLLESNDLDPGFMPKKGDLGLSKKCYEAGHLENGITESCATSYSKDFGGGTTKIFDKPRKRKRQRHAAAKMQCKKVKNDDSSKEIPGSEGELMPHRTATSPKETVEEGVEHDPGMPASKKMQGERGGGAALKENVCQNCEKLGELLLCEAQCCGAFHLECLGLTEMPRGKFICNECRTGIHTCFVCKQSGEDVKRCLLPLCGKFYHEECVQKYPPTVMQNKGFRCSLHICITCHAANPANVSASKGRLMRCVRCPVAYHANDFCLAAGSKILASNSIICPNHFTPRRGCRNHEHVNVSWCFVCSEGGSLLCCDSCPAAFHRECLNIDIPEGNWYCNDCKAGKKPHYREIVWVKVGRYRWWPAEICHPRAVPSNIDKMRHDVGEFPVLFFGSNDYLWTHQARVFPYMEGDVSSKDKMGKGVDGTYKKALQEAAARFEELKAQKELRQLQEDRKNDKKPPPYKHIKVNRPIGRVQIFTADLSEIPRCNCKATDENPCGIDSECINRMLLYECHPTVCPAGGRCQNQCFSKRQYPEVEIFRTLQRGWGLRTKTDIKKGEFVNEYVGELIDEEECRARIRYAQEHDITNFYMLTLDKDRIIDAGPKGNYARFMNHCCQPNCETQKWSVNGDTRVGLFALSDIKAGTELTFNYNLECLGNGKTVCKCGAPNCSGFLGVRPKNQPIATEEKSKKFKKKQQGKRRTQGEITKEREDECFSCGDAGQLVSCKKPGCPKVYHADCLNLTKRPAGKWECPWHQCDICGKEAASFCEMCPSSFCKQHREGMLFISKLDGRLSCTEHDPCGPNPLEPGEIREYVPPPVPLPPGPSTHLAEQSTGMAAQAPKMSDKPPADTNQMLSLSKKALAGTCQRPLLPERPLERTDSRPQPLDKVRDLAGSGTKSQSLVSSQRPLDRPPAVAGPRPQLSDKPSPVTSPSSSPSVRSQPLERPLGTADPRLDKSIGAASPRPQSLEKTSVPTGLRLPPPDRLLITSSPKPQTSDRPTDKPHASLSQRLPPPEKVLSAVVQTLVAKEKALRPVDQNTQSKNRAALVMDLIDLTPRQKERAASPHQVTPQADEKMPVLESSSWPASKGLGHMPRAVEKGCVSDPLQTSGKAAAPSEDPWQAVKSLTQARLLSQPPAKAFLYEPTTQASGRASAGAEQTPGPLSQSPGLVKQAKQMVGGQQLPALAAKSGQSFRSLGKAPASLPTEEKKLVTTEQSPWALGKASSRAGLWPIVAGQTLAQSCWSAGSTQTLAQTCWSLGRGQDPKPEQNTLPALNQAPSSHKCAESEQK

[3] = biological target: Histone-lysine N-methyltransferase PRDM9 (Homo sapiens) (UniProt Q9NQV7); test: Inhibition of PRDM9 (unknown origin) at 10 uM relative to control
Histone-lysine N-methyltransferase PRDM9 (Homo sapiens), sequence (Q9NQV7 whole entry): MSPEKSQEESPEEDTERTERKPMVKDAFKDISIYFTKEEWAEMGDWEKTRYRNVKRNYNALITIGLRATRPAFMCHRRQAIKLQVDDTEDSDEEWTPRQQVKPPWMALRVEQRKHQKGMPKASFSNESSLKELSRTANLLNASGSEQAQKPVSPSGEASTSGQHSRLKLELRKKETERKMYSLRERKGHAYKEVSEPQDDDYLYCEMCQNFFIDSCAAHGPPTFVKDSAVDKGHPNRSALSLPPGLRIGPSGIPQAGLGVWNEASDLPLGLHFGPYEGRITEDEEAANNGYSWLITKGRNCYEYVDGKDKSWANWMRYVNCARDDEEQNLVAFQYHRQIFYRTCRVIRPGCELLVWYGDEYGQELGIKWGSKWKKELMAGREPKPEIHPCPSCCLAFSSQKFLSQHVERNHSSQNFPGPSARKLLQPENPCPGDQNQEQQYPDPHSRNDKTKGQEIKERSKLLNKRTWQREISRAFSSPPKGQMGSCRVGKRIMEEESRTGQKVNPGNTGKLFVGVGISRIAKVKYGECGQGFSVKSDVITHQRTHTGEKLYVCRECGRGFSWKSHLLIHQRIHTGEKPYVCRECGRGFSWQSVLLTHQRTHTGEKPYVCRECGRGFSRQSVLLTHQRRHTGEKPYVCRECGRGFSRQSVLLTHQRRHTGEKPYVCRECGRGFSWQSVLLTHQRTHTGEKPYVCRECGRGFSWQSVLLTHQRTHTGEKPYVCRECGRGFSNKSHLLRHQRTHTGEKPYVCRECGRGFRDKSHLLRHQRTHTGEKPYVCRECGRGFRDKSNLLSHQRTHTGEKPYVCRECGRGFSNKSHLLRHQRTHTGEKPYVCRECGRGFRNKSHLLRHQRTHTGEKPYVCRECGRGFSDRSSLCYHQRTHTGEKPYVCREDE

[4] = biological target: Histone-lysine N-methyltransferase SETDB1 (Homo sapiens) (UniProt Q15047); test: Inhibition of SETDB1 (unknown origin) at 10 uM relative to control
[5] = biological target: T2, Histone-lysine N-methyltransferase NSD2 (Homo sapiens) (UniProt O96028); test: Inhibition of WHSC1 (unknown origin) at 10 uM relative to control
T2 sequence (whole entry): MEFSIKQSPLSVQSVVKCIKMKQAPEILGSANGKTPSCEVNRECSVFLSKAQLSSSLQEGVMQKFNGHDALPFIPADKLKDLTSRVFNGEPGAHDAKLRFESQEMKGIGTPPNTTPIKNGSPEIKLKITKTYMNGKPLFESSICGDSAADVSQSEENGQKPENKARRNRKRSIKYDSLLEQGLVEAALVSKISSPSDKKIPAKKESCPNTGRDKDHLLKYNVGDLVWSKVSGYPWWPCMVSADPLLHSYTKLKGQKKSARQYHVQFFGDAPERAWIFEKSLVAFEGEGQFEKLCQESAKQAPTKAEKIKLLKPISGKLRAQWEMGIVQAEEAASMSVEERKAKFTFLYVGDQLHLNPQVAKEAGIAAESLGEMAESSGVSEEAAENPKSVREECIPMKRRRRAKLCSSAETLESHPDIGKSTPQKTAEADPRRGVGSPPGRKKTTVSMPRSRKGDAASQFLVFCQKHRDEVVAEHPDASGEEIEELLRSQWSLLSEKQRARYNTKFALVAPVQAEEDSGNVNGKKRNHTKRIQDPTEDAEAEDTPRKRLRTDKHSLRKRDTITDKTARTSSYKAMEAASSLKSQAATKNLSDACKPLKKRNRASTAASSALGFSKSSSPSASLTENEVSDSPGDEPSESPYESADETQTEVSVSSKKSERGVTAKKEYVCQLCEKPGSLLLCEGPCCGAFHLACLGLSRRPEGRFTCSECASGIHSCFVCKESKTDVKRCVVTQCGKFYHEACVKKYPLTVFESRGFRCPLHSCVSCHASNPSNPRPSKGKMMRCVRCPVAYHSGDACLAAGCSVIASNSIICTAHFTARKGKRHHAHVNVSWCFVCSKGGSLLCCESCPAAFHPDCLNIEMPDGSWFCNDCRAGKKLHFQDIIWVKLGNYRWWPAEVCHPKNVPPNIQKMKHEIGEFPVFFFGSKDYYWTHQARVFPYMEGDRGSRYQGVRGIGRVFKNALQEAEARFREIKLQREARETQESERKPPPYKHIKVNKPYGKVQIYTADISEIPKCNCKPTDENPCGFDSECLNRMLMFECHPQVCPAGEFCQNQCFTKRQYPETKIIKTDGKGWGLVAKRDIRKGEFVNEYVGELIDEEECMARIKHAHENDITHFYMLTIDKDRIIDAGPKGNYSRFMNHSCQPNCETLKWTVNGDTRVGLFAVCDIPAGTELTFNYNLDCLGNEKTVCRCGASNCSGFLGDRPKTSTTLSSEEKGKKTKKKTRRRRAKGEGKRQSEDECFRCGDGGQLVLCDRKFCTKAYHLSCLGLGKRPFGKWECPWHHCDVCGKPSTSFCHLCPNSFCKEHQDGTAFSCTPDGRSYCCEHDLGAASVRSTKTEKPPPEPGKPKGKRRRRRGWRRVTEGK

[6] = biological target: N-lysine methyltransferase SMYD2 (Homo sapiens, UniProt Q9NRG4); test: Inhibition of SMYD2 (unknown origin)
N-lysine methyltransferase SMYD2, sequence (Q9NRG4 whole entry): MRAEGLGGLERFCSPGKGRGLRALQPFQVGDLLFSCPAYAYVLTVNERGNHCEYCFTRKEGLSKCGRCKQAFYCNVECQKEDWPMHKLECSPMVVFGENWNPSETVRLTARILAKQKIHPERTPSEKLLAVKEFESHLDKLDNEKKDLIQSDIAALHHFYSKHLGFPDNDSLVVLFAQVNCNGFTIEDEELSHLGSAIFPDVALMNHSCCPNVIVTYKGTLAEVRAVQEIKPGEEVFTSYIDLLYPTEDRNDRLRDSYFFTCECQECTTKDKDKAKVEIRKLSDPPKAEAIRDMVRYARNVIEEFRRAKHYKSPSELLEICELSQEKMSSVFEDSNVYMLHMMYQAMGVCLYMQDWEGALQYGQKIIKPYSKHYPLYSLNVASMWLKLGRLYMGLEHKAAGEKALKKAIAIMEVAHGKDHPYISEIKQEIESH

[7] = Oral bioavailability in CD1 mouse at 50 mg/kg measured up to 24 hrs by LC-MS/MS analysis; type: ADME, organism-based; settings: in vivo
Method in brief: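 Male CD-1 mice received a single bolus: 1 mg/kg i.v., or 5 or 50 mg/kg p.o. Values are mean ± SD, n = 3. […] Bioavailability was determined separately for each oral dose.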

O=C1Cc2cc(C(=O)N[C@H]3C[C@H]4CC[C@@H](C3)N4S(=O)(=O)N3CCC(NCc4ccccc4)CC3)c(Cl)cc2N1
inhibition [1]: < 30%
inhibition [2]: < 30%
inhibition [3]: < 30%
inhibition [4]: < 30%
inhibition [5]: < 30%
pIC50 [6]: < 4.30

O=C1Cc2cc(C(=O)N[C@H]3C[C@H]4CC[C@@H](C3)N4S(=O)(=O)CC3CCN(CCCC(F)(F)F)CC3)c(Cl)cc2N1
inhibition [1]: < 30%
inhibition [2]: < 30%
inhibition [3]: < 30%
inhibition [4]: < 30%
inhibition [5]: < 30%
pIC50 [6]: < 4.30
bioavailability [7]: 69%
